pIC50: −log10 of the molar value. Positions of bridges follow the written chain, without caps; N, C: chain ends. Residues, ends and D or L forms follow the SMILES beside them.
Legend:
[1] = molecular target: Sodium channel protein type 9 subunit alpha (Homo sapiens, UniProt Q15858); assay: Inhibition of human Nav1.7 expressed in HEK293 cells assessed as inward peak current by ion-works quattro patch clamp electrophysiology method; format: cell-based
[2] = molecular target: Sodium channel protein type 5 subunit alpha (Homo sapiens, UniProt Q14524); assay: Inhibition of human Nav1.5 expressed in HEK293 cells assessed as inward peak current by ion-works quattro patch clamp electrophysiology method; format: cell-based
Sequence of Sodium channel protein type 5 subunit alpha (Q14524 whole entry): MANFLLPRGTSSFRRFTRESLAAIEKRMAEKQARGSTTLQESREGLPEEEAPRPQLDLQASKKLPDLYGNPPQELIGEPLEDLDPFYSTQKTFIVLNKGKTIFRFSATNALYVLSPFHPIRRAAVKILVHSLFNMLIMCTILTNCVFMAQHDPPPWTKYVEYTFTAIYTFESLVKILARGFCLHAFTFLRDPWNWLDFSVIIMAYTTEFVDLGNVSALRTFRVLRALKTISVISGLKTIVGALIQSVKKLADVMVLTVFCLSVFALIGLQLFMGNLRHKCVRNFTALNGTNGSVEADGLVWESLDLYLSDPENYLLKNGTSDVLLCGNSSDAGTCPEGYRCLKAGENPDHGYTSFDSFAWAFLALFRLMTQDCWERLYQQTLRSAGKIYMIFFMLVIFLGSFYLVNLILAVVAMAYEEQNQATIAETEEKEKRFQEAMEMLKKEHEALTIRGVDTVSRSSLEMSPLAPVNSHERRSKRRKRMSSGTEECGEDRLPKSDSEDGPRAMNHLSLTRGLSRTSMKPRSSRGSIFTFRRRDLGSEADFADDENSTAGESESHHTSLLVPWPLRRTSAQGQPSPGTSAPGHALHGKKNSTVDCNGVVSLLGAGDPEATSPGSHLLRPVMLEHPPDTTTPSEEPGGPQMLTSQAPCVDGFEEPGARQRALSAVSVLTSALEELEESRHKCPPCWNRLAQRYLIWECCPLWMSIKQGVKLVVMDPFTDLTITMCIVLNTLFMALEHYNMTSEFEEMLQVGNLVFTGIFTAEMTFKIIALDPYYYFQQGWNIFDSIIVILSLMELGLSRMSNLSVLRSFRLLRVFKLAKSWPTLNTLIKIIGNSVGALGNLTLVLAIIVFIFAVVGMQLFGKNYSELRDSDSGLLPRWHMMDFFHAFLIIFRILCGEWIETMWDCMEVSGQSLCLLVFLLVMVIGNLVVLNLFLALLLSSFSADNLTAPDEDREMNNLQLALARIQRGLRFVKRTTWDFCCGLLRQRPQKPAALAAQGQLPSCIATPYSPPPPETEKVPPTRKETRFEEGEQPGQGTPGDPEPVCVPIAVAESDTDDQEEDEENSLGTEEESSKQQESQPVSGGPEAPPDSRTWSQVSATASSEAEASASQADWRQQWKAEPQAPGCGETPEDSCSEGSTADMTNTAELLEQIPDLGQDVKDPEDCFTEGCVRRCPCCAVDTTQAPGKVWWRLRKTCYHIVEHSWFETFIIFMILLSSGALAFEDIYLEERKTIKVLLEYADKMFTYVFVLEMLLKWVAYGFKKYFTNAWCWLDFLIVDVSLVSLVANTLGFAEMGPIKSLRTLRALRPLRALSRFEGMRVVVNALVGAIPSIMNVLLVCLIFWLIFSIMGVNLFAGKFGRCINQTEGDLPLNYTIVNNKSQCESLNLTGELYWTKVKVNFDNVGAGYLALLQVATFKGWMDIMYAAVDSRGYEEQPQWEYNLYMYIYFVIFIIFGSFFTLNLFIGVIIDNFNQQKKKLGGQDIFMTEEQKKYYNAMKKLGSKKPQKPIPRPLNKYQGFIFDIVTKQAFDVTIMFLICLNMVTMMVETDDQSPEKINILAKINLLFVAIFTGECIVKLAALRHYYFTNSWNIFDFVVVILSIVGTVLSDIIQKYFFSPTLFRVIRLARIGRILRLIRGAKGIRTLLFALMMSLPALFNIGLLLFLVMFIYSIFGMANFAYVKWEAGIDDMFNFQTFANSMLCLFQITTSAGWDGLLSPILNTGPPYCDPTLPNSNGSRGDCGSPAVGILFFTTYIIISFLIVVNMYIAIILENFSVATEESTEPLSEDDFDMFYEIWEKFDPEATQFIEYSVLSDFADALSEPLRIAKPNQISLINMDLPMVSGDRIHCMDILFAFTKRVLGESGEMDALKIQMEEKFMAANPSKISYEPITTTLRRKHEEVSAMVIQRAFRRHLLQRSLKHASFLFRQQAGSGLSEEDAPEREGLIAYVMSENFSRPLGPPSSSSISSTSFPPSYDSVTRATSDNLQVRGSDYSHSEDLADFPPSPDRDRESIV
Outline: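 Stable HEK293 line expressing human NaV1.5, recorded by population patch clamp on the IonWorks Quattro.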

Sequence of Sodium channel protein type 9 subunit alpha (Q15858 whole entry): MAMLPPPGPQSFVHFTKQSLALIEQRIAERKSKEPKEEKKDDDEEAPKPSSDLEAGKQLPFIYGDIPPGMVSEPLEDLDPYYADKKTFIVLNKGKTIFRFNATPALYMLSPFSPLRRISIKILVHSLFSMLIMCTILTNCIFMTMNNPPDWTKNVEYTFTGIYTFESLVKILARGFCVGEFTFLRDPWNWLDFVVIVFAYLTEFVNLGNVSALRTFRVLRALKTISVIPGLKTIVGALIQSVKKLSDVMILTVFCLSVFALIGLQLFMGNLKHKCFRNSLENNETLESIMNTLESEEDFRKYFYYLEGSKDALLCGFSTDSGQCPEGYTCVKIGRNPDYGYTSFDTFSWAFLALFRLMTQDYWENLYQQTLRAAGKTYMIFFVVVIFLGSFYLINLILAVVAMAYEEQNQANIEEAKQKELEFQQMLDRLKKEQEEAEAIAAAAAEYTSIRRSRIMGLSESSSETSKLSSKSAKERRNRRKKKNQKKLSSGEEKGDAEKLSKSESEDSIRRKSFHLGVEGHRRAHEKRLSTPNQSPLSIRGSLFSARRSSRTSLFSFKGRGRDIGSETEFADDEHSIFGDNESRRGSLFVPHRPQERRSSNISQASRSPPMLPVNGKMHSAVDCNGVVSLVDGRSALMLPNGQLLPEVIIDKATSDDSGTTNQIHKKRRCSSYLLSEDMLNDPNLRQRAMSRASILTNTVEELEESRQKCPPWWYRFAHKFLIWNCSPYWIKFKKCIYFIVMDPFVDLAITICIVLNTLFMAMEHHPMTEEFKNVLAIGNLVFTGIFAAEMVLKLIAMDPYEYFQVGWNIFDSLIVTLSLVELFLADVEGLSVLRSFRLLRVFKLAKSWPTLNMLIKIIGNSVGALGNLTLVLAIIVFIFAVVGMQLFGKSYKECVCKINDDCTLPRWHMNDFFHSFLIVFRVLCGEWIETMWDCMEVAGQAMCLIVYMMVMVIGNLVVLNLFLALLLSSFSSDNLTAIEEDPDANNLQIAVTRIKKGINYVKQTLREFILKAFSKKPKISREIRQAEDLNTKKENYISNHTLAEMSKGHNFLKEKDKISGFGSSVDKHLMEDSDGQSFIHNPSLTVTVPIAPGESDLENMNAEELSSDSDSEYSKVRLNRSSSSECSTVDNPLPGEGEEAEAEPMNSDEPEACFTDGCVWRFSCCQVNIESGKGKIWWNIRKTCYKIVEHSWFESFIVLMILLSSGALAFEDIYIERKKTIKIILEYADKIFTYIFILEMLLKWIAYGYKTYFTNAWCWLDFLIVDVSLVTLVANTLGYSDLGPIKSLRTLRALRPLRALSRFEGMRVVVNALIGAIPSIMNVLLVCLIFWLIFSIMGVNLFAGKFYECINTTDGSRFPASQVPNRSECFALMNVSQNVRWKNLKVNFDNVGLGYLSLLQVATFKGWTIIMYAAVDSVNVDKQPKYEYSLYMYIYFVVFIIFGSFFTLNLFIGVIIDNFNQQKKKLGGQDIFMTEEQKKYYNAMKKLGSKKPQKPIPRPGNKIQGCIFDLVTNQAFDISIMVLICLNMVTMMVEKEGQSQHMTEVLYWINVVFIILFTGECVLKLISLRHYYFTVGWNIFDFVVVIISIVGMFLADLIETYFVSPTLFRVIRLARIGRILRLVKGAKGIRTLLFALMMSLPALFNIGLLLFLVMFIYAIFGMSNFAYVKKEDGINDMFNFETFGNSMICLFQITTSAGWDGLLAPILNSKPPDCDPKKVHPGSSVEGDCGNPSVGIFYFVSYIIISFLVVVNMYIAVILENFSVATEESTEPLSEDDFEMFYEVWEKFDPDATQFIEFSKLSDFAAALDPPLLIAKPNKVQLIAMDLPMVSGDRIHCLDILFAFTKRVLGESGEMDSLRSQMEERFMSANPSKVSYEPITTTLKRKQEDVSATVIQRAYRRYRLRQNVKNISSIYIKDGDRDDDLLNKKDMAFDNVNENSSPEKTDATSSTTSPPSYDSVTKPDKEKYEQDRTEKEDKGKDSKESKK

Row | SMILES | pIC50 [1] | pIC50 [2]
1 | CC[C@H](C)[C@@H]1NC(=O)[C@@H]2CSSC[C@@H]3NC(=O)[C@H](C(C)C)NC(=O)[C@H](CC(C)C)NC(=O)[C@H](CC(N)=O)NC(=O)[C@@H]4CCCN4C(=O)[C@H](CCCNC(=N)N)NC(=O)[C@H](CSSC[C@H](NC(=O)[C@@H](N)CC(=O)O)C(=O)N[C@@H](CC(C)C)C(=O)NCC(=O)N[C@@H](Cc4ccccc4)C(=O)N[C@@H](CCSC)C(=O)N[C@@H](CCCNC(=N)N)C(=O)N[C@@H](CCCCN)C(=O)N2)NC(=O)[C@H](CSSC[C@@H](C(=O)N[C@@H](CCCCN)C(=O)N[C@@H](Cc2ccc(O)cc2)C(=O)N[C@H](C(=O)N[C@@H](CCCCN)C(N)=O)C(C)C)NC(=O)[C@H](Cc2c[nH]c4ccccc24)NC(=O)[C@H](CCCCN)NC(=O)[C@H](Cc2cnc[nH]2)NC(=O)[C@H]([C@@H](C)O)NC(=O)[C@H](CCCNC(=N)N)NC(=O)[C@H](CO)NC3=O)NC(=O)[C@H](CCCCN)NC(=O)[C@H](CC(=O)O)NC(=O)[C@H](CC(N)=O)NC(=O)[C@H](CC(=O)O)NC(=O)[C@@H]2CCCN2C1=O (H-DCLGFMRKCIPDNDKCCRPNLVCSRTHKWCKYVK-NH2; disulfide 2-17, 9-23, 16-30) | < 5.30 | < 5.30
2 | CC[C@H](C)[C@@H]1NC(=O)[C@@H]2CSSC[C@@H]3NC(=O)[C@H](C(C)C)NC(=O)[C@H](CC(C)C)NC(=O)[C@H](CC(N)=O)NC(=O)[C@@H]4CCCN4C(=O)[C@H](CCCNC(=N)N)NC(=O)[C@H](CSSC[C@H](NC(=O)[C@@H](N)CC(=O)O)C(=O)N[C@@H](CC(C)C)C(=O)NCC(=O)N[C@@H](Cc4ccccc4)C(=O)N[C@@H](CCSC)C(=O)N[C@@H](CCCNC(=N)N)C(=O)N[C@@H](CCCCN)C(=O)N2)NC(=O)[C@H](CSSC[C@@H](C(=O)N[C@@H](CCCCN)C(=O)N[C@@H](Cc2ccc(O)cc2)C(=O)N[C@H](C(=O)N[C@@H](Cc2ccccc2)C(N)=O)C(C)C)NC(=O)[C@H](Cc2c[nH]c4ccccc24)NC(=O)[C@H](CCCCN)NC(=O)[C@H](Cc2cnc[nH]2)NC(=O)[C@H]([C@@H](C)O)NC(=O)[C@H](CCCNC(=N)N)NC(=O)[C@H](CO)NC3=O)NC(=O)[C@H](CCCCN)NC(=O)[C@H](CC(=O)O)NC(=O)[C@H](CCC(=O)O)NC(=O)[C@H](CC(=O)O)NC(=O)[C@@H]2CCCN2C1=O (H-DCLGFMRKCIPDEDKCCRPNLVCSRTHKWCKYVF-NH2; disulfide 2-17, 9-23, 16-30) | 6.55 | < 5.30
3 | CC[C@H](C)[C@@H]1NC(=O)[C@@H]2CSSC[C@@H]3NC(=O)[C@H](C(C)C)NC(=O)[C@H](CC(C)C)NC(=O)[C@H](CC(N)=O)NC(=O)[C@@H]4CCCN4C(=O)[C@H](CCCNC(=N)N)NC(=O)[C@H](CSSC[C@H](NC(=O)[C@@H](N)CC(=O)O)C(=O)N[C@@H](CC(C)C)C(=O)NCC(=O)N[C@@H](Cc4ccccc4)C(=O)N[C@@H](CCSC)C(=O)N[C@@H](CCCNC(=N)N)C(=O)N[C@@H](CCCCN)C(=O)N2)NC(=O)[C@H](CSSC[C@@H](C(=O)N[C@@H](CCCCN)C(=O)N[C@@H](Cc2ccc(O)cc2)C(=O)N[C@H](C(=O)N[C@@H](Cc2ccccc2)C(N)=O)C(C)C)NC(=O)[C@H](Cc2c[nH]c4ccccc24)NC(=O)[C@H](CCCCN)NC(=O)[C@H](Cc2cnc[nH]2)NC(=O)[C@H](CCC(=O)O)NC(=O)[C@H](CCCNC(=N)N)NC(=O)[C@H](CO)NC3=O)NC(=O)[C@H](CCCCN)NC(=O)[C@H](CC(=O)O)NC(=O)[C@H](CC(N)=O)NC(=O)[C@H](CC(=O)O)NC(=O)[C@@H]2CCCN2C1=O (H-DCLGFMRKCIPDNDKCCRPNLVCSREHKWCKYVF-NH2; disulfide 2-17, 9-23, 16-30) | 6.16 | < 5.30

From ChEMBL document CHEMBL3797186, “Single Residue Substitutions That Confer Voltage-Gated Sodium Ion Channel Subtype Selectivity in the NaV1.7 Inhibitory Peptide GpTx-1” (J Med Chem, 2016)
